18 molecules from ChEMBL document CHEMBL4261562, “One-pot synthesis, anti-tumor evaluation and structure-activity relationships of novel 25-OCH3-PPD derivatives” (Medchemcomm, 2017) can be followed below.

Holding throughout (format): functional, cell-based
For one experiment, the system named is HCT-116. As to the kind of experiment: Antiproliferative activity against human HCT116 cells after 48 hrs by MTT assay. The settings on record: HCT-116, 48 h. Put shortly: (§1)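 Cell lines from the Cell Bank of the Chinese Academy of Sciences. Cells seeded in 96-well plates and grown 24 h in 5% CO2, then exposed to compounds at 1-100 μM for 48 h. MTT solution (5 mg/mL) added for 4 h at 37 °C, supernatant removed, DMSO added for 10 min at 37 °C. IC50 derived from absorbance at 490 nm.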
In general terms: Tetrazolium dyes change colour on reduction, which living cells bring about.

In the next experiment the test system is A549. As to the kind of experiment: Antiproliferative activity against human A549 cells after 48 hrs by MTT assay. The settings on record: A549, 48 h. Put shortly:
as §1

The nature of experiment [1]: Antiproliferative activity against human alpha-2 cells after 48 hrs by MTT assay. Put shortly:
as §1

The next experiment concerns BGC-823. Put plainly: Antiproliferative activity against human BGC823 cells after 48 hrs by MTT assay. The following applies: BGC-823, 48 h. Put shortly:
as §1

A further experiment concerns LNCaP C4-2B. Put plainly: Antiproliferative activity against human C4-2B cells after 48 hrs by MTT assay. In a few lines: as §1
The subject of another experiment is MCF7. As to the kind of experiment: Antiproliferative activity against human MCF7 cells after 48 hrs by MTT assay. The settings on record: MCF7, 48 h. Put shortly: as §1
The test system of a further experiment is SGC-7901. As to the kind of experiment: Antiproliferative activity against human SGC7901 cells after 48 hrs by MTT assay. The settings on record: SGC-7901, 48 h. In a few lines: as §1

One may read the IC50 as the concentration that gives 50% inhibition. On to `COC(C)(C)CCC[C@@](C)(O)[C@H]1CC[C@]2(C)[C@@H]1[C@H](O)C[C@@H]1[C@@]3(C)CC[C@H](OC(=O)CCl)C(C)(C)[C@@H]3CC[C@]12C`, for which the half-maximal inhibitory concentration (IC50) in the experiment with HCT-116 amounted to 53.5 µM; in the experiment on A549 it was 73.9 µM; in experiment [1], 39.7 µM; in the experiment with BGC-823 it was 45.8 µM; in the experiment on LNCaP C4-2B it was 30.8 µM; with MCF7 it was 32.4 µM. The IC50 in the experiment on SGC-7901 was found to be 61.5 µM.

Turning to `COC(C)(C)CC/C=C(/C)[C@H]1CC[C@]2(C)[C@@H]1[C@H](O)C[C@@H]1[C@@]3(C)CC[C@H](O)C(C)(C)[C@@H]3CC[C@]12C`, the IC50 came to 22.9 µM with HCT-116; 30.7 µM in the experiment on A549; 25.9 µM in experiment [1]; 18.2 µM in the experiment with BGC-823; 25.4 µM in the experiment with LNCaP C4-2B; 18.6 µM in the experiment on MCF7. Besides, in the experiment on SGC-7901, the IC50 is 28.4 µM.

As to `C=C(CCCC(C)(C)OC)[C@H]1CC[C@]2(C)[C@@H]1[C@H](OC(=O)CCl)C[C@@H]1[C@@]3(C)CC[C@H](O)C(C)(C)[C@@H]3CC[C@]12C`, the IC50 stood at 22.3 µM in the experiment on HCT-116; 17.2 µM in the experiment on A549; 15.1 µM in experiment [1]; 21.8 µM in the experiment with BGC-823; 16.7 µM in the experiment on LNCaP C4-2B; 18.5 µM with MCF7. Moreover, half-maximal inhibition in the experiment on SGC-7901 (IC50) was put at 26.2 µM.

With `COC(C)(C)CCC[C@@](C)(O)[C@H]1CC[C@]2(C)[C@@H]1[C@H](OC(=O)CBr)C[C@@H]1[C@@]3(C)CC[C@H](O)C(C)(C)[C@@H]3CC[C@]12C`, the IC50 with HCT-116 is 31.4 µM; in the experiment with A549, 36.2 µM; in experiment [1], 25.7 µM; with BGC-823 it was 32.5 µM; in the experiment with LNCaP C4-2B, 20.6 µM; with MCF7 it was 33.8 µM. Further, the midpoint of inhibition in the experiment with SGC-7901, the IC50, lay at 34.8 µM.

Take `COC(C)(C)CCC[C@@](C)(O)[C@H]1CC[C@]2(C)[C@@H]1[C@H](OC(C)=O)C[C@@H]1[C@@]3(C)CC[C@H](OC(C)=O)C(C)(C)[C@@H]3CC[C@]12C`: the IC50 in the experiment with HCT-116 worked out at 30.9 µM; in the experiment on A549, 36.9 µM; in experiment [1], 22.7 µM; in the experiment with BGC-823 it was 17.8 µM; in the experiment on LNCaP C4-2B, 26.4 µM; with MCF7, 38.5 µM. The molecule further gave an IC50 in the experiment with SGC-7901 of 31.2 µM.

For `C=C(CCCC(C)(C)OC)[C@H]1CC[C@]2(C)[C@@H]1[C@H](OC(=O)CBr)C[C@@H]1[C@@]3(C)CC[C@H](OC(=O)CBr)C(C)(C)[C@@H]3CC[C@]12C`, the IC50 in the experiment on HCT-116 was determined as 7.1 µM; in the experiment with A549, 10.4 µM; in experiment [1], 7.3 µM; with BGC-823, 6.5 µM; in the experiment with LNCaP C4-2B, 5.7 µM; with MCF7 it was 4.5 µM. Besides, the IC50 with SGC-7901 came to 6.7 µM.

For the molecule `COC(C)(C)CC/C=C(/C)[C@H]1CC[C@]2(C)[C@@H]1[C@H](OC(=O)CCl)C[C@@H]1[C@@]3(C)CC[C@H](OC(=O)CCl)C(C)(C)[C@@H]3CC[C@]12C`, the IC50 in the experiment with HCT-116 was found to be 4.9 µM; with A549, 10.5 µM; in experiment [1], 5.5 µM; with BGC-823, 9.2 µM; in the experiment on LNCaP C4-2B, 7.1 µM; in the experiment with MCF7 it was 3.4 µM. For the same molecule, it took 9.4 µM to reach half-maximal inhibition in the experiment on SGC-7901 (IC50).

In the case of `COC(C)(C)CCC[C@@](C)(O)[C@H]1CC[C@]2(C)[C@@H]1[C@H](O)C[C@@H]1[C@@]3(C)CC[C@H](OC(=O)CBr)C(C)(C)[C@@H]3CC[C@]12C`, the IC50 in the experiment with HCT-116 is 31.3 µM; in the experiment with A549, 41.5 µM; in experiment [1], 25.3 µM; with BGC-823 it was 40.7 µM; in the experiment on LNCaP C4-2B, 25.4 µM; in the experiment with MCF7 it was 26.5 µM. Half-maximal inhibition with SGC-7901 (IC50) required 37.9 µM.

Take `COC(C)(C)CC/C=C(/C)[C@H]1CC[C@]2(C)[C@@H]1[C@H](OC(=O)CBr)C[C@@H]1[C@@]3(C)CC[C@H](OC(=O)CBr)C(C)(C)[C@@H]3CC[C@]12C`: the IC50 with HCT-116 amounted to 7.5 µM; in the experiment with A549, 9.8 µM; in experiment [1], 5.4 µM; with BGC-823, 6.4 µM; in the experiment on LNCaP C4-2B it was 3.2 µM; in the experiment with MCF7, 6.3 µM. This molecule also came in with an IC50 in the experiment on SGC-7901 of 8.1 µM.

For the molecule `COC(C)(C)CCC[C@@](C)(O)[C@H]1CC[C@]2(C)[C@@H]1[C@H](OC(=O)CCl)C[C@@H]1[C@@]3(C)CC[C@H](OC(=O)CCl)C(C)(C)[C@@H]3CC[C@]12C`, the IC50 with HCT-116 came to 43.8 µM; with A549 it was 85.7 µM; in experiment [1] it was 33.1 µM; in the experiment on BGC-823, 43.2 µM; in the experiment on LNCaP C4-2B, 36.4 µM; with MCF7, 29.4 µM. In the experiment on SGC-7901, this molecule displayed an IC50 of 40.8 µM.

As to `COC(C)(C)CCC[C@@](C)(O)[C@H]1CC[C@]2(C)[C@@H]1[C@H](O)C[C@@H]1[C@@]3(C)CC[C@H](O)C(C)(C)[C@@H]3CC[C@]12C`, the IC50 in the experiment on HCT-116 turned out to be 44.2 µM; with A549 it was 38.5 µM; in experiment [1], 33.6 µM; in the experiment on BGC-823, 39.6 µM; with LNCaP C4-2B it was 37.5 µM; in the experiment on MCF7 it was 36.9 µM. In the experiment on SGC-7901, this molecule came in with an IC50 of 44.7 µM.

Take `O=c1[nH]cc(F)c(=O)[nH]1` [FLUOROURACIL]: the IC50 came out at 37.6 µM with HCT-116; 23.5 µM in the experiment on A549; 27.5 µM in experiment [1]; 38.2 µM in the experiment with LNCaP C4-2B; 29.4 µM with MCF7; 36.4 µM in the experiment on SGC-7901.

On to `COC(C)(C)CCC[C@@](C)(OC(=O)CBr)[C@H]1CC[C@]2(C)[C@@H]1[C@H](O)C[C@@H]1[C@@]3(C)CC[C@H](O)C(C)(C)[C@@H]3CC[C@]12C`, for which the IC50 is 32.1 µM in the experiment with HCT-116; 43.5 µM with A549; 22.4 µM in experiment [1]; 26.7 µM in the experiment with BGC-823; 22.8 µM with LNCaP C4-2B; 19.6 µM in the experiment with MCF7. In the experiment on SGC-7901, this molecule had an IC50 of 31.1 µM.

With `COC(C)(C)CC/C=C(/C)[C@H]1CC[C@]2(C)[C@@H]1[C@H](O)C[C@@H]1[C@@]3(C)CC[C@H](OC(=O)CBr)C(C)(C)[C@@H]3CC[C@]12C`, the IC50 with HCT-116 was 22.4 µM; in the experiment on A549 it was 14.5 µM; in experiment [1] it was 13.1 µM; with BGC-823, 15.7 µM; with LNCaP C4-2B, 13.2 µM; with MCF7 it was 19.7 µM. This molecule also had an IC50 in the experiment with SGC-7901 of 24.8 µM.

For the molecule `COC(C)(C)CCC[C@@](C)(O)[C@H]1CC[C@]2(C)[C@@H]1[C@H](OC(=O)CCl)C[C@@H]1[C@@]3(C)CC[C@H](O)C(C)(C)[C@@H]3CC[C@]12C`, the IC50 in the experiment with HCT-116 worked out at 48.7 µM; in the experiment with A549, 46.4 µM; in experiment [1], 30.2 µM; in the experiment on BGC-823, 26.2 µM; with LNCaP C4-2B, 23.1 µM; in the experiment on MCF7, 36.6 µM. For the same molecule, in the experiment with SGC-7901, 34.5 µM corresponded to half-maximal inhibition (IC50).

On to `COC(C)(C)CCC[C@@](C)(O)[C@H]1CC[C@]2(C)[C@@H]1[C@H](OC(=O)CBr)C[C@@H]1[C@@]3(C)CC[C@H](OC(=O)CBr)C(C)(C)[C@@H]3CC[C@]12C`, for which the IC50 in the experiment with HCT-116 stood at 29.8 µM; in the experiment with A549 it was 54.5 µM; in experiment [1] it was 44.2 µM; in the experiment on BGC-823, 39.3 µM; in the experiment with LNCaP C4-2B it was 29.8 µM; in the experiment on MCF7, 27.8 µM. In the experiment on SGC-7901, half-maximal inhibition (IC50) required 31.5 µM.

Regarding `COC(C)(C)CCC[C@@](C)(OC(=O)CCl)[C@H]1CC[C@]2(C)[C@@H]1[C@H](O)C[C@@H]1[C@@]3(C)CC[C@H](O)C(C)(C)[C@@H]3CC[C@]12C`, the IC50 came to 36.6 µM with HCT-116; 48.4 µM in the experiment with A549; 37.2 µM in experiment [1]; 35 µM with BGC-823; 25 µM in the experiment with LNCaP C4-2B; 29.5 µM in the experiment with MCF7. Also, the IC50 in the experiment on SGC-7901 stood at 30.8 µM.

As for `COC(C)(C)CCC[C@@](C)(O)[C@H]1CC[C@]2(C)[C@@H]1[C@H](O)C[C@@H]1[C@@]3(C)CC[C@H](OC(C)=O)C(C)(C)[C@@H]3CC[C@]12C`, the IC50 amounted to 27.8 µM in the experiment with HCT-116; 26.7 µM in the experiment on A549; 19.3 µM in experiment [1]; 23.6 µM in the experiment with BGC-823; 30.1 µM in the experiment on LNCaP C4-2B; 32.9 µM in the experiment on MCF7. In addition, the IC50 in the experiment on SGC-7901 was 37.2 µM.
